# An excerpt weighted towards active compounds, which were near 1.6% of everything screened.
# ADAM10 inh – inhibitors of human ADAM10 | recombinant ADAM10, EDANS/DABCYL FRET peptide cleavage, 3 h | AID 720582 | O14672 | inhibition, % at 7 µM | 370,000 tested, 0.62% active;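 active = inhibition above a per-campaign cutoff equal to the mean of compounds falling between control-based bounds plus 3 SD, cut at about 20% in these data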;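 note: 0% = DMSO wells while the 100% control is not disclosed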
# MT1-MMP act inh – MT1-MMP (human) activation inhibition | P50281 | HT1080 RFP-PRO-GFP cells, GFP/RFP ratio fluorescence, overnight; percent of plate control window, DMSO zero | GFP/RFP ratio change, % at 20 µM | 360,000 tested, 0.061% active;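 active = GFP/RFP ratio change of at least 30% with cell ATP level not reduced by more than half and red fluorescence within 50% of control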
#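 Assay system: HT1080 cells carrying an RFP-PRO-GFP reporter | Dosing: Single dose of 20 µM compound, 1% DMSO final | Incubation: Cells overnight before dosing, compound overnight, 37 °C, 5% CO2 | Evaluation: GFP/RFP fluorescence ratio | Control set: DMSO and RFP-L50D-GFP cell wells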
# DDE Tn7 FP inh – inhibitors of Tn7 peptide binding to human fibrin DD(E). FP displacement of FITC-Tn7 peptide from fibrin DD(E); 0% = median of compound wells per plate. inhibition, % at 8.3 µM. 370,000 tested, 0.13% active;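 active = inhibition above the mean of compounds falling within the control limits plus 3 SD of them, cut at about 14% in these data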;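 note: 0% = plate median of compound wells and 100% = 10 µM Aha-Tn7 peptide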
#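 Assay system: human fibrin DD(E) protein / Input: 2 µM fibrin DD(E) / Benchmarks: high control of 10 µM Aha-Tn7 peptide / Measured by: fluorescence polarization of the labelled Tn7 tracer / Medium: Tris buffer with calcium and detergent, pH 7.8 / Timing: 10 min compound pre-incubation, 3 h probe incubation at room temperature / Repeats: one replicate per compound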
# ADAM17 inh – inhibitors of human ADAM17 | P78536 | recombinant ADAM17, EDANS/DABCYL FRET peptide cleavage | inhibition, % at 6.95 µM | 370,000 tested, 0.83% active;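 active = inhibition above the mean of compounds lying between control limits plus 3 SD, set per campaign, cut at about 8.5% in these data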;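 note: 0% = DMSO-only wells as the low control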
# Target sequence (P78536 215-824 limits assumed): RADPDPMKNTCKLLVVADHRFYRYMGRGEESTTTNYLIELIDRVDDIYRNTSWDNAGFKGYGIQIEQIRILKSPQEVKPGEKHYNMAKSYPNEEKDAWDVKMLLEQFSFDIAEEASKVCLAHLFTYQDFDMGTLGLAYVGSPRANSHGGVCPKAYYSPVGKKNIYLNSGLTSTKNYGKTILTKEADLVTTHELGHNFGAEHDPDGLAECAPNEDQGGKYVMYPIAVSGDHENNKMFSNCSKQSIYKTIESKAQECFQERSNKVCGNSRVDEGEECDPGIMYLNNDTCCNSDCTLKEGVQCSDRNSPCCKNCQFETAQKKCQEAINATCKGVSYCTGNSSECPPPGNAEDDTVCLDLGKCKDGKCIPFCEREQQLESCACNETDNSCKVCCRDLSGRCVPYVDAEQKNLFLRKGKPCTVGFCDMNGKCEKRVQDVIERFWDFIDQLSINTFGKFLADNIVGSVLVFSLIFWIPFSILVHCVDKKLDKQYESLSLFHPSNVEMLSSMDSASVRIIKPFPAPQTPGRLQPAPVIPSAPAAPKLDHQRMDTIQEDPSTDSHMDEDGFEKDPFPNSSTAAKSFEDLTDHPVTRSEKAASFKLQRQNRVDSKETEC
# Tn6 DDE FP – disrupts Tn6 cyclic peptide binding to fibrin D-Dimer-E complex; AID 720509; Fibrin DD(E) TRITC-Tn6 fluorescence polarization displacement; P02675; inhibition, % at 8.3 µM; 370,000 tested, 0.21% active;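 active = inhibition above a per-campaign cutoff: mean of compounds within control limits plus 3 SD, cut at about 15% in these data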;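 note: 0% = median of all compound wells on the plate and 100% = blocking peptide control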
# ADAM10 confirm – human ADAM10 inhibition, confirmation. shares compounds with ADAM10 inh. ADAM10 QFRET peptide cleavage, EDANS fluorescence. inhibition, % at 6.95 µM. 2,100 tested, 1% active;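 active = inhibition above about 20% chosen separately for each screening run, limit read from the data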;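 note: 0% = DMSO wells and 100% = marimastat wells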
# ADAM17 counter – counter-screen for ADAM10 exosite inhibitors: inhibitors of human ADAM17. ADAM17 QFRET peptide cleavage, EDANS fluorescence. inhibition, % at 6.95 µM. 2,100 tested, 0.5% active. shares compounds with ADAM10 inh. AID 743214;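 active = mean triplicate inhibition above the solvent-only control wells' mean plus 3 SD, cut at about 12% in these data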;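 note: 0% = DMSO wells and 100% = marimastat wells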
# ADAM10 counter – ADAM10 inhibition, counter-screen for ADAM17 exosite hits | shares compounds with ADAM17 inh | recombinant ADAM10, EDANS/DABCYL FRET peptide cleavage, 3 h | inhibition, % at 6.95 µM | 2,900 tested, 47% active;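 active = mean inhibition over the triplicate runs exceeds the activity threshold set in the earlier primary screen, cut at about 20% in these data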;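 note: 0% = DMSO wells and 100% = marimastat wells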
# ADAM17 confirm – human ADAM17 inhibition, confirmation. shares compounds with ADAM17 inh. recombinant ADAM17, EDANS/DABCYL QFRET peptide cleavage. inhibition, % at 6.95 µM. 2,900 tested, 65% active;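 active = mean inhibition across replicates above the hit cutoff set in the primary screen, cut at about 8.5% in these data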;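 note: 0% = DMSO wells and 100% = marimastat wells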
# * = called active by the depositor; · = no result shown.
SMILES,ADAM10 inh,MT1-MMP act inh,DDE Tn7 FP inh,ADAM17 inh,Tn6 DDE FP,ADAM10 confirm,ADAM17 counter,ADAM10 counter,ADAM17 confirm
O=S(Cc1cc(Oc2ccccc2)nc(-c2ccccc2)n1)c1ccccc1 (configuration not stated),26*,-1,0,11*,-14,3,1,10,7
COc1cccc(-c2nnc(SCC(=O)Nc3cccc4ccccc34)n2Cc2ccco2)c1,7,·,-3,6,-9,·,·,·,·
COc1ccc(OC)c(NC(=S)NCCC(c2ccccc2)c2ccccc2)c1,21*,2,1,8.7*,-11,7,2,23*,22*
COc1ccc(C(O)c2nc(-c3ccc4ccccc4c3)cs2)cc1 (configuration not stated),42*,-6,-2,20*,-4,6,3,21*,14*
Cc1ccc(Nc2nnc(SCC(=O)Nc3cccc(S(=O)(=O)N4CCCCC4)c3)s2)cc1,27*,3,-13,11*,-6,9,3,30*,17*
O=C(NCCc1c[nH]c2ccccc12)[C@H](Cc1c[nH]c2ccccc12)NC1(C(=O)NC2CCCCC2)CCCCCCC1,3,·,-5,2,0,·,·,·,·
COc1ccc(N=Nc2ccc(O)c3ncccc23)cc1,-4,8,2,-3,-5,·,·,·,·
CCOC(=O)c1c(NC(=O)CN2C(=O)NC(C)(c3ccc(OC(F)F)cc3)C2=O)sc(C)c1C (configuration not stated),22*,-3,-6,11*,0,19,6,34*,20*
CCNC(=O)CSc1nc(-c2ccc(F)cc2)cs1,-2,3,4,-4,2,·,·,·,·
Cc1ccc(C)c(N2CCN(C(=O)c3ccc(CS(=O)Cc4ccc(Cl)cc4)o3)CC2)c1 (configuration not stated),11,·,-9,5,-4,·,·,·,·
CC(C)(C)OC(=O)NCCCCCNC(=O)c1ncn(Cc2ccccc2)c1C(=O)NCCCCCNC(=O)OC(C)(C)C,20*,-6,0,13*,0,2,1,31*,16*
CCCc1ccc(-c2cc(NC(=O)CSc3n[nH]c(N)n3)n(-c3ccccc3)n2)cc1,29*,5,5,9.8*,-3,4,2,29*,12*
Cc1ccc(NC(=O)NCC2CC2(Cl)Cl)cc1 (configuration not stated),-2,-7,5,-1,5,·,·,·,·
CN(C)S(=O)(=O)c1cc(NC(=O)COC(=O)Cc2ccc(Cl)cc2Cl)ccc1Cl,10,3,-4,5,4,·,·,·,·
CC(=O)Nc1ccc(S(=O)(=O)N2CCC(c3nc4ccccc4[nH]3)CC2)cc1,-2,4,-5,-1,4,·,·,·,·
Cc1cc(C)c(CN2CCN(C(=O)Cn3cnc4c(NCc5ccccc5)ncnc43)CC2)c(C)c1,28*,7,-7,16*,-2,3,1,29*,14*
COc1cc([N+](=O)[O-])ccc1NC(=O)CCCOc1cccc(C)c1C,22*,1,1,12*,-6,3,1,17,10*
COc1cc(C(=O)Nc2ccc(S(=O)(=O)N3CCc4ccccc43)cc2)cc(OC)c1OC,26*,7,-1,11*,-10,6,2,26*,16*
CN(C)c1ccc(NC(=O)/C=C/c2ccccc2Cl)cc1,22*,13,7,12*,0,4,0,-1,2
Cc1cccc(NC(=O)C2C(c3ccccc3)C2(Cl)Cl)c1 (configuration not stated),21*,-3,2,11*,-3,5,2,24*,14*
COc1ccc(N(CC(=O)NCCSC2CCCCC2)S(=O)(=O)c2ccccc2)c(OC)c1,21*,-2,4,9.4*,-2,1,1,16,7
COc1ccc(OCc2nc(C#N)c(N3CCN(c4ccc(OC)cc4)CC3)o2)cc1,29*,-4,-2,16*,-3,5,2,12,4
COc1ccccc1-n1c(SCC(=O)Nc2ccc(Br)cc2)nc(O)cc1=O,28*,6,7,8.7*,-12,-1,0,2,7
Cc1noc(C)c1COc1ccc(C(=O)OCc2nnc(-c3ccc(Cl)cc3)o2)cc1,22*,-2,-4,12*,-8,2,1,21*,14*
COc1ccc(CN(C(=O)CSc2nnc(-c3ccc(F)cc3)o2)c2ccc(F)cc2)cc1,7,17,9,2,5,·,·,·,·
SMILES,ADAM10 inh,MT1-MMP act inh,DDE Tn7 FP inh,ADAM17 inh,Tn6 DDE FP,ADAM10 confirm,ADAM17 counter,ADAM10 counter,ADAM17 confirm
CCN(c1ccccc1)S(=O)(=O)c1cc(C(=O)Nc2ccc(Br)cc2)ccc1F,24*,0,3,12*,-10,8,3,26*,13*
NC(=O)c1c(N)[nH]c(C(=O)c2ccccc2)c1-c1ccccn1,-4,·,4,-3,-3,·,·,·,·
COc1ccc(OC)c(S(=O)(=O)Nc2ccc(C(=O)Nc3cc(C)on3)cc2)c1,0,·,1,0,-10,·,·,·,·
CN(C)S(=O)(=O)c1ccc(NC(=O)c2ccc(Br)o2)cc1,·,11,·,·,·,·,·,·,·
COC(=O)[C@@]12CCCCC3=C1N(CCC3)C(=O)[C@H]2CC(=O)NCCCN1CCCC1=O,-6,·,4,-1,1,·,·,·,·
O=[N+]([O-])c1cccnc1N1CCC(c2cc(-c3cccc(C(F)(F)F)c3)n[nH]2)CC1,20*,4,-5,11*,-3,15,3,48*,19*
Cc1csc(SCC(=O)Nc2nc(-c3ccccc3)cs2)n1,22*,3,2,12*,-8,0,1,19,14*
